{"source": "ChEMBL document CHEMBL1156192", "about": "“N-((1-benzyl-1H-1,2,3-triazol-4-yl)methyl)arylamide as a new scaffold that provides rapid access to antimicrotubule agents: synthesis and evaluation of antiproliferative activity against select cancer cell lines” (J Med Chem, 2010)", "key": {"[1]": {"tested_on": "HeLa", "test": "Cell cycle arrest in human HeLa cells assessed as accumulation at G1 phase at 5 uM after 18 hrs by flow cytometry", "type": "functional", "in_short": "(§1)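 HeLa in RPMI-1640 with 10% FBS, Pen-Strep; 8 x 10^5 cells in 4 mL dosed at 5 µM (0.05% DMSO final) for 18 h, triplicate. Harvested cells fixed in 70% ice-cold ethanol 1 h at -20 °C, RNase A treated 2 h, propidium iodide 50 µg/mL stained. DNA content by flow cytometry, 20,000 events, single cells gated on PI width vs area.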"}, "[2]": {"tested_on": "HeLa", "test": "Cell cycle arrest in human HeLa cells assessed as accumulation at S phase at 5 uM after 18 hrs by flow cytometry", "type": "functional", "in_short": "as §1"}, "[3]": {"tested_on": "HeLa", "test": "Cell cycle arrest in human HeLa cells assessed as accumulation at G2 phase at 5 uM after 18 hrs by flow cytometry", "type": "functional", "in_short": "as §1"}, "[4]": {"tested_on": "HeLa", "test": "Cell cycle arrest in human HeLa cells assessed as accumulation at G2/M cells at 5 uM after 18 hrs by flow cytometry", "type": "functional", "in_short": "as §1"}, "[5]": {"tested_on": "U-937", "test": "Antiproliferative activity against human U937 cells by sulforhodamine B assay", "type": "functional, cell-based", "in_short": "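U-937 cells in RPMI-1640 with 10% FBS and 1% Pen-Strep; 4 x 10^4 cells/well, compound in DMSO, replicates of 5, 72 h at 37 °C, 5% CO2. Fixed with cold TCA overnight at 4 °C. Stained 30 min with 0.057% SRB in 1% acetic acid; bound dye released in 10 mM Tris base, A510 read. Vehicle and cell-free wells set 100%/0% biomass; IC50 from logistic fit.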"}, "[6]": {"tested_on": "HeLa", "test": "Cell cycle arrest in human HeLa cells assessed as accumulation at G2/G1 phase at 5 uM after 18 hrs by flow cytometry", "type": "functional", "in_short": "as §1"}, "[7]": {"tested_on": "MCF7", "test": "Antiproliferative activity against human MCF7 cells after 72 hrs by crystal violet biomass reduction assay", "type": "functional, cell-based", "details": "MCF7, 72 h", "in_short": "(§2)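 Cells grown in α-MEM with 5% FBS at 37 °C, 5% CO2; 2,500 cells/well allowed 24 h before compound in DMSO, triplicates, ≥5 concentrations, 72 h exposure. Biomass read by crystal violet staining, Triton X-100 elution, OD 595 nm. IC50 from dose-response as 50% reduction in net cell mass versus vehicle, corrected with no-cell background.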"}, "[8]": {"test": "Inhibition of tubulin polymerization at 10 uM", "in_short": "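Tubulin added in PIPES pH 6.9 buffer with EGTA, MgCl2, 5% glycerol; compound at 10 µM final from DMSO. After 10 min on ice, GTP added, then polymerization followed by absorbance at 340 nm for 30 min at 37 °C. Paclitaxel and nocodazole at 10 µM final as controls.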"}, "[9]": {"tested_on": "HeLa", "test": "Change in cellular morphology of human HeLa cells assessed as DNA condensation at 5 uM after 18 hrs using propidium-iodide staining by confocal microscopy", "type": "functional, cell-based", "in_short": "(§3)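 HeLa attached 3 h on cover slips, then 18 h with DMSO vehicle or 5 µM compound (0.05% DMSO final). Brief microtubule stabilizing buffer (PIPES pH 6.8), 0.5% glutaraldehyde fixation 10 min, NaBH4 quench, blocking; FITC anti-α-tubulin (1:50) with RNase A 2.5 h, then propidium iodide 50 µg/mL 15 min. Imaged by confocal microscopy.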"}, "[10]": {"tested_on": "HeLa", "test": "Change in cellular morphology of human HeLa cells assessed as interference in microtubule formation at 5 uM after 18 hrs by confocal microscopy", "type": "functional, cell-based", "in_short": "as §3"}, "[11]": {"tested_on": "HeLa", "test": "Change in cellular morphology of human HeLa cells assessed as microtubule disruption at 5 uM after 18 hrs using FITC-conjugated alpha-tubulin antibody by confocal microscopy", "type": "functional, cell-based", "in_short": "as §3"}, "[12]": {"tested_on": "HeLa", "test": "Cell cycle arrest in human HeLa cells assessed as accumulation at M phase at 5 uM after 18 hrs by flow cytometry", "type": "functional, cell-based", "in_short": "as §1"}, "[13]": {"tested_on": "MCF7", "test": "Antiproliferative activity against human MCF7 cells by crystal violet biomass reduction assay", "type": "functional, cell-based", "details": "TDE = time-dependent effect", "in_short": "as §2"}, "[14]": {"tested_on": "Mycobacterium tuberculosis", "test": "Antimycobacterial activity against Mycobacterium tuberculosis H37Rv", "type": "functional"}}, "note": "Activity calls are given as the source filed them. The rule behind the calls is not given here."}
{"compound": "CC(=O)NCc1cn(Cc2cccc(Oc3ccccc3)c2)nn1", "values": [{"measurement": "Activity", "setting": "[1]", "result": 53.85, "unit": "%"}, {"measurement": "Activity", "setting": "[2]", "result": 24.94, "unit": "%"}, {"measurement": "Activity", "setting": "[3]", "result": 17.26, "unit": "%"}, {"measurement": "Activity", "setting": "[4]", "result": "inactive"}, {"measurement": "IC50", "setting": "[5]", "result": 28000, "unit": "nM"}, {"measurement": "Activity", "setting": "[6]", "result": 1.87, "unit": "%"}, {"measurement": "IC50", "setting": "[7]", "result": 6400, "unit": "nM"}]}
{"compound": "COC(=O)Nc1nc2cc(C(=O)c3cccs3)ccc2[nH]1", "values": [{"measurement": "inhibition", "setting": "[8]", "result": "Active"}]}
{"compound": "COc1cc2c(c(OC)c1OC)-c1ccc(OC)c(=O)cc1[C@@H](NC(C)=O)CC2", "note": "[COLCHICINE]", "values": [{"measurement": "IC50", "setting": "[5]", "result": 8, "unit": "nM"}, {"measurement": "IC50", "setting": "[7]", "result": 13.4, "unit": "nM"}]}
{"compound": "O=C(NCc1cn(Cc2cccc(Oc3ccccc3)c2)nn1)c1ccccn1", "values": [{"measurement": "Activity", "setting": "[1]", "result": 0.86, "unit": "%"}, {"measurement": "Activity", "setting": "[9]", "result": "Active"}, {"measurement": "inhibition", "setting": "[8]", "result": "Active"}, {"measurement": "Activity", "setting": "[10]", "result": "Active"}, {"measurement": "Activity", "setting": "[2]", "result": 7.59, "unit": "%"}, {"measurement": "Activity", "setting": "[3]", "result": 90.72, "unit": "%"}, {"measurement": "Activity", "setting": "[4]", "result": ">90", "unit": "%"}, {"measurement": "Activity", "setting": "[11]", "result": "Active"}, {"measurement": "IC50", "setting": "[5]", "result": 580, "unit": "nM"}, {"measurement": "Activity", "setting": "[6]", "result": 2, "unit": "%"}, {"measurement": "Activity", "setting": "[12]", "result": "Active"}, {"measurement": "IC50", "setting": "[7]", "result": 46, "unit": "nM"}, {"measurement": "Activity", "setting": "[13]", "result": "tde"}]}
{"compound": "COc1cc2c(cc1O)CC[C@@H]1[C@@H]2CC[C@]2(C)[C@@H](O)CC[C@@H]12", "note": "[2-METHOXYESTRADIOL]", "values": [{"measurement": "IC50", "setting": "[5]", "result": 2910, "unit": "nM"}, {"measurement": "IC50", "setting": "[7]", "result": 842, "unit": "nM"}]}
{"compound": "O=C(OCc1ccccc1)[C@H]1COC(c2ccccc2OCc2ccccc2)=N1", "values": [{"measurement": "MIC", "setting": "[14]", "result": 4.2, "unit": "µM"}, {"measurement": "IC50", "setting": "[7]", "result": "> 20000", "unit": "nM"}]}
{"compound": "COc1ccc(C2=NC(C(=O)Nc3ccccc3O)CO2)cc1", "note": "(configuration not stated)", "values": [{"measurement": "MIC", "setting": "[14]", "result": 13, "unit": "µM"}, {"measurement": "IC50", "setting": "[7]", "result": "> 20000", "unit": "nM"}]}
{"compound": "O=C(NCc1cn(Cc2cccc(Oc3ccccc3)c2)nn1)c1ccccc1", "values": [{"measurement": "IC50", "setting": "[7]", "result": 245, "unit": "nM"}]}
{"compound": "CC(=O)O[C@H]1C(=O)[C@@]2(C)[C@H]([C@H](OC(=O)c3ccccc3)[C@]3(O)C[C@H](OC(=O)[C@H](O)[C@@H](NC(=O)c4ccccc4)c4ccccc4)C(C)=C1C3(C)C)[C@]1(OC(C)=O)CO[C@@H]1C[C@@H]2O", "values": [{"measurement": "inhibition", "setting": "[8]", "result": "inactive"}]}
{"compound": "CCCCCCCCCCCCCCCC(=O)N(O)CCCC[C@H](NC(=O)[C@H]1COC(c2ccccc2O)=N1)C(=O)O[C@@H](C)CC(=O)N[C@H]1CCCCN(O)C1=O", "values": [{"measurement": "MIC", "setting": "[14]", "result": 3.9, "unit": "µM"}]}
